Experiments:
Rattus norvegicus [1] = assay: Inhibition of IgE-mediated passive cutaneous anaphylaxis (PCA) by 50% in rat dosed perorally; conditions: po
Rattus norvegicus [2] = species on record: Rattus norvegicus; assay: Concentration required to inhibit antigen-induced release of histamine (AIR) by 50% from rat peritoneal mast cells (RMC) (in vitro); type: functional, cell-based; conditions: Mast cell, read-out: I-50
Method in brief: (§1)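 Rat peritoneal mast cells passively sensitized in vitro with rat anti-ovalbumin serum; compounds dissolved in Me2SO (final 0.17%). Antigen-induced and spontaneous (no antigen) histamine release measured after 15-min incubation; released and residual extracted histamine determined fluorometrically on an AutoAnalyzer.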

Rattus norvegicus [3] = species on record: Rattus norvegicus; assay: Concentration required to inhibit antigen-induced release of histamine (AIR) by 50% from rat peritoneal mast cells (RMC) (in vitro); f = Stimulation of AIR; type: functional, cell-based
Method in brief: as §1

Rattus norvegicus [4] = species on record: Rattus norvegicus; assay: Concentration required to inhibit antigen-induced release of histamine (AIR) by 50% from rat peritoneal mast cells (RMC) (in vitro).; type: functional, cell-based
Method in brief: as §1

Compound | ED50 (Rattus norvegicus [1]) | IC50 (Rattus norvegicus [2]) | other results
Cc1ccc2c(c1)nc(-c1nnc(O)o1)n2C | 5 mg/kg | 6000 nM | –
Oc1nnc(-c2cc3ccccc3o2)o1 | 2 mg/kg | 1500 nM | –
Cn1c(-c2n[nH]c(O)n2)nc2ccccc21 | – | – | I-50 (Rattus norvegicus [3]): Stimulation of AIR
CCOC(=O)Cn1nc(-c2nc3ccccc3o2)oc1=O | – | – | I-50 (Rattus norvegicus [4]): Stimulation of AIR
CC1=C(c2nnc(O)o2)Cc2ccccc21 | > 100 mg/kg | – | I-50 (Rattus norvegicus [4]): Stimulation of AIR
CCOC(=O)c1ccc2oc(-c3nnc(O)o3)nc2c1 | – | 1000 nM | –
Cc1cccc2oc(-c3nnc(O)o3)nc12 | – | 1000 nM | –
Cn1c(-c2nnc(O)o2)nc2ccccc21 | 1 mg/kg | 900 nM | –
Cc1ccc2nc(-c3nnc(O)o3)oc2c1 | 2 mg/kg | 5000 nM | –
CCOC(=O)n1nc(-c2nc3ccc(C)cc3o2)oc1=O | – | – | I-50 (Rattus norvegicus [4]): Stimulation of AIR
Oc1nnc(-c2cc3ccccc3[nH]2)o1 | – | 33000 nM | –
COC(=O)c1cc(OC)c2oc(-c3nnc(O)o3)nc2c1 | 9 mg/kg | 300 nM | –
Oc1nnc(-c2nc3ccccc3o2)o1 | 3 mg/kg | 1200 nM | –
Oc1nnc(-c2nc3cc(Cl)ccc3o2)o1 | 16 mg/kg | 350 nM | –
Cn1nc(-c2nc3ccccc3o2)oc1=O | – | – | I50 (Rattus norvegicus [3]): Stimulation of AIR
CC(=O)n1nc(-c2nc3ccccc3n2C)oc1=O | – | 500 nM | –
Oc1nnc(-c2cc3cc(Cl)ccc3[nH]2)o1 | 9 mg/kg | – | –
Oc1nnc(-c2sc3ccccc3c2Cl)o1 | > 125 mg/kg | 200 nM | –
CCOC(=O)n1nc(-c2nc3cc(C)ccc3n2C)oc1=O | – | – | I-50 (Rattus norvegicus [4]): Stimulation of AIR
O=C(/C=C/c1ccccc1)n1nc(-c2nc3ccccc3o2)oc1=O | – | 15000 nM | –
CCOC(=O)n1nc(-c2nc3ccccc3n2C)oc1=O | – | – | I-50 (Rattus norvegicus [4]): Stimulation of AIR
Oc1n[nH]c(-c2nc3ccccc3o2)n1 | – | 60000 nM | –
CCOC(=O)n1nc(-c2nc3ccccc3o2)oc1=O | – | – | I-50 (Rattus norvegicus [4]): Stimulation of AIR
CC(=O)n1nc(-c2nc3ccccc3o2)oc1=O | – | 1400 nM | –
Cc1ccc2oc(-c3nnc(O)o3)nc2c1 | 2 mg/kg | 400 nM | –
O=C([O-])c1cc(=O)c2c(OCC(O)COc3cccc4oc(C(=O)[O-])cc(=O)c34)cccc2o1.[Na+].[Na+] [CROMOLYN SODIUM] | 6 mg/kg | 3000 nM | –
